Experimental data taken from ChEMBL document CHEMBL3421560, “Search for factors affecting antibacterial activity and toxicity of 1,2,4-triazole-ciprofloxacin hybrids” (Eur J Med Chem, 2015).
≈ marks a conversion by molar mass, not a printed value.

Legend:
Type in all cases: functional
[1] = tested on: Staphylococcus aureus; experiment: Antimicrobial activity against methicillin-susceptible Staphylococcus aureus ATCC 25923 after 18 hrs by broth microdilution method; settings: ATCC 25923, 18 h
[2] = tested on: Staphylococcus aureus; experiment: Antimicrobial activity against methicillin-susceptible Staphylococcus aureus ATCC 6538 after 18 hrs by broth microdilution method; settings: ATCC 6538, 18 h
[3] = tested on: Staphylococcus aureus; experiment: Antimicrobial activity against Staphylococcus aureus Microbank 14001 after 18 hrs by broth microdilution method; settings: Microbank 14001, 18 h
[4] = tested on: Staphylococcus epidermidis; experiment: Antimicrobial activity against Staphylococcus epidermidis ATCC 12228 after 18 hrs by broth microdilution method; settings: ATCC 12228, 18 h
[5] = tested on: Bacillus subtilis; experiment: Antimicrobial activity against Bacillus subtilis […] after 18 hrs by broth microdilution method
[6] = tested on: Bacillus cereus; experiment: Antimicrobial activity against Bacillus cereus ATCC 10876 after 18 hrs by broth microdilution method; settings: ATCC 10876, 18 h
[7] = tested on: Micrococcus luteus; experiment: Antimicrobial activity against Micrococcus luteus ATCC 10240 after 18 hrs by broth microdilution method; settings: ATCC 10240, 18 h
[8] = tested on: Staphylococcus aureus; experiment: Ratio of MBC for methicillin-susceptible Staphylococcus aureus ATCC 25923 to MIC for methicillin-susceptible Staphylococcus aureus ATCC 25923
Procedure, shortened: (§1)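 MBC taken as lowest concentration giving >99.9% CFU reduction of the initial inoculum; value is MBC divided by MIC for the same strain.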

[9] = tested on: Staphylococcus aureus; experiment: Ratio of MBC for methicillin-susceptible Staphylococcus aureus ATCC 6538 to MIC for methicillin-susceptible Staphylococcus aureus ATCC 6538; procedure, shortened: as §1
[10] = tested on: Staphylococcus aureus; experiment: Ratio of MBC for Staphylococcus aureus Microbank 14001 to MIC for Staphylococcus aureus Microbank 14001; procedure, shortened: as §1
[11] = tested on: Escherichia coli; experiment: Antimicrobial activity against Escherichia coli ATCC 25922 after 18 hrs by broth microdilution method; settings: ATCC 25922, 18 h
[12] = tested on: Klebsiella pneumoniae; experiment: Antimicrobial activity against Klebsiella pneumoniae ATCC 13883 after 18 hrs by broth microdilution method; settings: ATCC 13883, 18 h
[13] = tested on: Proteus mirabilis; experiment: Antimicrobial activity against Proteus mirabilis ATCC 12453 after 18 hrs by broth microdilution method; settings: ATCC 12453, 18 h
[14] = tested on: Pseudomonas aeruginosa; experiment: Antimicrobial activity against Pseudomonas aeruginosa ATCC 9027 after 18 hrs by broth microdilution method; settings: ATCC 9027, 18 h

MIC [1] [µM]	MIC [2] [µM]	MIC [3] [µM]	MIC [4] [µM]	MIC [5] [µM]	MIC [6] [µM]	MIC [7] [µM]	MIC [11] [µM]	MIC [12] [µM]	MIC [13] [µM]	MIC [14] [µM]	Compound	Ratio [8]	Ratio [9]	Ratio [10]
0.8 (≈ 0.49 µg/mL)	0.39 (≈ 0.239 µg/mL)	0.19 (≈ 0.116 µg/mL)	0.098 (≈ 0.06 µg/mL)	0.39 (≈ 0.239 µg/mL)	0.098 (≈ 0.06 µg/mL)	1.59 (≈ 0.974 µg/mL)	0.012 (≈ 0.00735 µg/mL)	0.049 (≈ 0.03 µg/mL)	0.024 (≈ 0.0147 µg/mL)	0.39 (≈ 0.239 µg/mL)	O=C(O)c1cn(C2CC2)c2cc(N3CCN(Cn4nc(-c5ccccc5O)n(-c5ccccc5)c4=S)CC3)c(F)cc2c1=O	<=4	<=4	<=4
1.55 (≈ 0.978 µg/mL)	0.38 (≈ 0.24 µg/mL)	0.19 (≈ 0.12 µg/mL)	0.38 (≈ 0.24 µg/mL)	0.19 (≈ 0.12 µg/mL)	0.19 (≈ 0.12 µg/mL)	3.09 (≈ 1.95 µg/mL)	0.011 (≈ 0.00694 µg/mL)	0.048 (≈ 0.0303 µg/mL)	0.024 (≈ 0.0151 µg/mL)	0.095 (≈ 0.0599 µg/mL)	O=C(O)c1cn(C2CC2)c2cc(N3CCN(Cn4nc(-c5ccccc5O)n(-c5ccc(F)cc5)c4=S)CC3)c(F)cc2c1=O	<=4	<=4	<=4
0.76 (≈ 0.492 µg/mL)	0.18 (≈ 0.116 µg/mL)	0.093 (≈ 0.0602 µg/mL)	0.18 (≈ 0.116 µg/mL)	0.093 (≈ 0.0602 µg/mL)	0.18 (≈ 0.116 µg/mL)	1.51 (≈ 0.977 µg/mL)	0.011 (≈ 0.00712 µg/mL)	0.023 (≈ 0.0149 µg/mL)	0.011 (≈ 0.00712 µg/mL)	0.37 (≈ 0.239 µg/mL)	O=C(O)c1cn(C2CC2)c2cc(N3CCN(Cn4nc(-c5ccccc5O)n(-c5ccc(Cl)cc5)c4=S)CC3)c(F)cc2c1=O	<=4	<=4	<=4
0.74 (≈ 0.489 µg/mL)	0.18 (≈ 0.119 µg/mL)	0.36 (≈ 0.238 µg/mL)	0.091 (≈ 0.0602 µg/mL)	0.045 (≈ 0.0298 µg/mL)	0.091 (≈ 0.0602 µg/mL)	1.48 (≈ 0.979 µg/mL)	0.023 (≈ 0.0152 µg/mL)	0.023 (≈ 0.0152 µg/mL)	0.046 (≈ 0.0304 µg/mL)	0.36 (≈ 0.238 µg/mL)	O=C(O)c1cn(C2CC2)c2cc(N3CCN(Cn4nc(-c5ccccc5O)n(Cc5ccc(Cl)cc5)c4=S)CC3)c(F)cc2c1=O	<=4	<=4	<=4
0.76 (≈ 0.488 µg/mL)	0.37 (≈ 0.238 µg/mL)	0.18 (≈ 0.116 µg/mL)	0.093 (≈ 0.0598 µg/mL)	0.093 (≈ 0.0598 µg/mL)	0.37 (≈ 0.238 µg/mL)	1.52 (≈ 0.977 µg/mL)	0.011 (≈ 0.00707 µg/mL)	0.047 (≈ 0.0302 µg/mL)	0.047 (≈ 0.0302 µg/mL)	0.76 (≈ 0.488 µg/mL)	COc1ccc(-n2c(-c3ccccc3O)nn(CN3CCN(c4cc5c(cc4F)c(=O)c(C(=O)O)cn5C4CC4)CC3)c2=S)cc1	<=4	<=4	<=4
0.38 (≈ 0.238 µg/mL)	0.19 (≈ 0.119 µg/mL)	0.19 (≈ 0.119 µg/mL)	0.096 (≈ 0.0602 µg/mL)	0.048 (≈ 0.0301 µg/mL)	0.096 (≈ 0.0602 µg/mL)	1.56 (≈ 0.978 µg/mL)	0.006 (≈ 0.00376 µg/mL)	0.048 (≈ 0.0301 µg/mL)	0.012 (≈ 0.00752 µg/mL)	0.19 (≈ 0.119 µg/mL)	O=C(O)c1cn(C2CC2)c2cc(N3CCN(Cn4nc(-c5cccc(O)c5)n(Cc5ccccc5)c4=S)CC3)c(F)cc2c1=O	<=4	<=4	<=4
0.76 (≈ 0.479 µg/mL)	0.38 (≈ 0.24 µg/mL)	0.38 (≈ 0.24 µg/mL)	0.19 (≈ 0.12 µg/mL)	0.095 (≈ 0.0599 µg/mL)	0.19 (≈ 0.12 µg/mL)	1.55 (≈ 0.978 µg/mL)	0.012 (≈ 0.00757 µg/mL)	0.048 (≈ 0.0303 µg/mL)	0.024 (≈ 0.0151 µg/mL)	0.38 (≈ 0.24 µg/mL)	O=C(O)c1cn(C2CC2)c2cc(N3CCN(Cn4nc(-c5cccc(O)c5)n(-c5ccc(F)cc5)c4=S)CC3)c(F)cc2c1=O	<=4	<=4	<=4
0.76 (≈ 0.492 µg/mL)	0.37 (≈ 0.239 µg/mL)	0.37 (≈ 0.239 µg/mL)	0.093 (≈ 0.0602 µg/mL)	0.093 (≈ 0.0602 µg/mL)	0.18 (≈ 0.116 µg/mL)	1.51 (≈ 0.977 µg/mL)	0.012 (≈ 0.00777 µg/mL)	0.046 (≈ 0.0298 µg/mL)	0.024 (≈ 0.0155 µg/mL)	0.37 (≈ 0.239 µg/mL)	O=C(O)c1cn(C2CC2)c2cc(N3CCN(Cn4nc(-c5cccc(O)c5)n(-c5ccc(Cl)cc5)c4=S)CC3)c(F)cc2c1=O	<=4	<=4	<=4
1.48 (≈ 0.979 µg/mL)	1.48 (≈ 0.979 µg/mL)	1.48 (≈ 0.979 µg/mL)	0.18 (≈ 0.119 µg/mL)	0.18 (≈ 0.119 µg/mL)	0.18 (≈ 0.119 µg/mL)	2.95 (≈ 1.95 µg/mL)	0.023 (≈ 0.0152 µg/mL)	0.18 (≈ 0.119 µg/mL)	0.023 (≈ 0.0152 µg/mL)	0.36 (≈ 0.238 µg/mL)	O=C(O)c1cn(C2CC2)c2cc(N3CCN(Cn4nc(-c5cccc(O)c5)n(Cc5ccc(Cl)cc5)c4=S)CC3)c(F)cc2c1=O	<=4	<=4	<=4
1.6 (≈ 0.98 µg/mL)	0.39 (≈ 0.239 µg/mL)	0.39 (≈ 0.239 µg/mL)	0.098 (≈ 0.06 µg/mL)	0.024 (≈ 0.0147 µg/mL)	0.098 (≈ 0.06 µg/mL)	1.6 (≈ 0.98 µg/mL)	0.024 (≈ 0.0147 µg/mL)	0.049 (≈ 0.03 µg/mL)	0.049 (≈ 0.03 µg/mL)	0.2 (≈ 0.123 µg/mL)	O=C(O)c1cn(C2CC2)c2cc(N3CCN(Cn4nc(-c5ccc(O)cc5)n(-c5ccccc5)c4=S)CC3)c(F)cc2c1=O	<=4	<=4	<=4
3.11 (≈ 1.95 µg/mL)	1.56 (≈ 0.978 µg/mL)	1.56 (≈ 0.978 µg/mL)	0.19 (≈ 0.119 µg/mL)	0.78 (≈ 0.489 µg/mL)	0.19 (≈ 0.119 µg/mL)	6.24 (≈ 3.91 µg/mL)	0.048 (≈ 0.0301 µg/mL)	0.19 (≈ 0.119 µg/mL)	0.024 (≈ 0.015 µg/mL)	0.38 (≈ 0.238 µg/mL)	O=C(O)c1cn(C2CC2)c2cc(N3CCN(Cn4nc(-c5ccc(O)cc5)n(Cc5ccccc5)c4=S)CC3)c(F)cc2c1=O	<=4	<=4	<=4
0.76 (≈ 0.492 µg/mL)	0.37 (≈ 0.239 µg/mL)	0.093 (≈ 0.0602 µg/mL)	0.18 (≈ 0.116 µg/mL)	0.046 (≈ 0.0298 µg/mL)	0.18 (≈ 0.116 µg/mL)	1.51 (≈ 0.977 µg/mL)	0.011 (≈ 0.00712 µg/mL)	0.093 (≈ 0.0602 µg/mL)	0.012 (≈ 0.00777 µg/mL)	0.18 (≈ 0.116 µg/mL)	O=C(O)c1cn(C2CC2)c2cc(N3CCN(Cn4nc(-c5ccc(O)cc5)n(-c5ccc(Cl)cc5)c4=S)CC3)c(F)cc2c1=O	<=4	<=4	<=4
2.97 (≈ 1.95 µg/mL)	0.75 (≈ 0.493 µg/mL)	0.75 (≈ 0.493 µg/mL)	1.49 (≈ 0.979 µg/mL)	0.18 (≈ 0.118 µg/mL)	0.091 (≈ 0.0598 µg/mL)	5.95 (≈ 3.91 µg/mL)	0.046 (≈ 0.0302 µg/mL)	0.091 (≈ 0.0598 µg/mL)	0.091 (≈ 0.0598 µg/mL)	0.36 (≈ 0.236 µg/mL)	COc1ccc(Cn2c(-c3ccc(O)cc3)nn(CN3CCN(c4cc5c(cc4F)c(=O)c(C(=O)O)cn5C4CC4)CC3)c2=S)cc1	<=4	<=4	<=4

Compound	MIC [1] [µM]	MIC [2] [µM]	MIC [3] [µM]	MIC [4] [µM]	MIC [5] [µM]	MIC [6] [µM]	MIC [7] [µM]	MIC [11] [µM]	MIC [12] [µM]	MIC [13] [µM]	MIC [14] [µM]	Ratio [8]	Ratio [9]	Ratio [10]
CN[C@H](CC(C)C)C(=O)N[C@H]1C(=O)N[C@@H](CC(N)=O)C(=O)N[C@H]2C(=O)N[C@H]3C(=O)N[C@H](C(=O)N[C@H](C(=O)O)c4cc(O)cc(O)c4-c4cc3ccc4O)[C@H](O)c3ccc(c(Cl)c3)Oc3cc2cc(c3O[C@@H]2O[C@H](CO)[C@@H](O)[C@H](O)[C@H]2O[C@H]2C[C@](C)(N)[C@H](O)[C@H](C)O2)Oc2ccc(cc2Cl)[C@H]1O [VANCOMYCIN]			0.68 (≈ 0.986 µg/mL)											
